Measurements: paper PMC3481556 (Journal of Natural Products, 2012)

Experiments:
[1] = test system: blood stage; experiment: Blood stage assays; type: cell-based; settings: Plasmodium berghei, read-out: IC50 in blood stage assays
[2] = test system: Bacillus subtilis 3610; experiment: Antibiotic assay; type: cell-based; settings: concentrations as high as 50 μg/mL
[3] = test system: liver-stage Plasmodium berghei; experiment: Liver-stage P. berghei assay; type: cell-based, Plasmodium berghei ANKA
Outline: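 Luciferase-expressing P. berghei ANKA sporozoites came from dissected infected Anopheles stephensi mosquitoes. 4000 sporozoites infected 15 000 HepG2 cells per well with test compound in triplicate, 0 to 50 μg/mL, final DMSO 1%. After 2 days at 37 °C, relative parasite load was read by Bright-Glo luminescence. Standard inhibition dose–response fit gave IC50, mean of two independent experiments.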

[4] = test system: HepG2 human hepatoma cells; experiment: Cytotoxic assay, HepG2 cell viability; type: cell-based; settings: concentrations as high as 50 μg/mL
Outline: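 HepG2 cells kept in DMEM with 10% FBS and 1% antibiotic–antimycotic at 37 °C, 5% CO2. Test compound in DMSO added in triplicate to 15 000 cells per well, 0 to 50 μg/mL, final DMSO 1%. Incubated 2 days at 37 °C, then viability read by CellTiter-Glo luminescence. Standard inhibition dose–response fit gave IC50, averaged from two independent experiments.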

Row | SMILES | IC50 [1] | activity against B. subtilis (in words) [2] | activity against liver-stage Plasmodium berghei (in words) [3] | cytotoxicity against HepG2 cells (in words) [4]
1 | O=C1C(O)=C([C@H]2CC[C@H](c3ccc(Cl)cc3)CC2)C(=O)c2ccccc21 [Atovaquone] | 300 pM | – | – | –
2 | COc1cccc2c1C(=O)c1ccc3c(c1C2=O)C(=O)C[C@](C)(O)C3 [Compound 4, 6-deoxy-8-O-methylrabelomycin] | – | showed antibiotic activity | showed antibiotic activity | –
3 | COc1cccc2c1C(=O)c1ccc3cc(C)cc(O)c3c1C2=O [Compound 5, X-14881 E] | – | showed antibiotic activity | showed antibiotic activity | moderate cytotoxicity
